Experimental data gathered from unrelated publications.
Lines come from different studies, so protocols differ.
Target: Serine/threonine-protein kinase Nek11 (NEK11, Homo sapiens, UniProt Q8NG66)
Residues used in one study (Q8NG66 1-645): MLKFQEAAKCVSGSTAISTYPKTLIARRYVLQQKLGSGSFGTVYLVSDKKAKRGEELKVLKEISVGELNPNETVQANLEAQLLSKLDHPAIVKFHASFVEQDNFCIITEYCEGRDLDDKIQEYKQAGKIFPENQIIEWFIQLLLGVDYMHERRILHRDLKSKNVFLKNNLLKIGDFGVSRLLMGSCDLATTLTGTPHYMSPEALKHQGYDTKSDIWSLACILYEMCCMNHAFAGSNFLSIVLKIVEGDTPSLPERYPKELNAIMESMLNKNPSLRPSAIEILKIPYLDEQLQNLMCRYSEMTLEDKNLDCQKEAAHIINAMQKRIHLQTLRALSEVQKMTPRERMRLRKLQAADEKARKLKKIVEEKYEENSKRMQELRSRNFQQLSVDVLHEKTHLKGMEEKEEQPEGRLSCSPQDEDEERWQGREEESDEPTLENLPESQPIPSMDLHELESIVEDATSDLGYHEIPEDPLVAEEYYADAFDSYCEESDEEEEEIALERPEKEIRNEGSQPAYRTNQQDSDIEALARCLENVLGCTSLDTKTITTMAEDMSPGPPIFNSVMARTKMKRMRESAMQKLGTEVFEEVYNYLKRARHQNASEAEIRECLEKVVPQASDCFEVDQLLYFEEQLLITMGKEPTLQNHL

SMILES | assay | conditions | remaining binding [%]
Cn1nc(C(F)(F)F)cc1-c1cnc(N2CCc3cc(S(=O)(=O)Nc4c(F)cc(Cl)cc4F)cc(N4CCCC4=O)c32)nc1 | cell-free assay, competition with immobilised ligand | 1 µM | 78
N[C@@H]1CCN(c2nccc(-c3cnn4ncccc34)n2)C1 | binding | 1 µM | 100
COc1ncc2cc3ccccc3nc2c1C#N | cell-free assay, competition with immobilised ligand | 5 µM | 60
COc1cnc(Nc2cccc(S(N)(=O)=O)c2)nc1N1CCN(c2ccccc2)C(=O)C1 | binding, competition with immobilised ligand | 1 µM | 90
O=C(NCC1CCOCC1)c1n[nH]cc1NC(=O)c1c(F)cccc1F | binding, competition with immobilised ligand | 1 µM | 91
COc1ccnn2ncc(-c3ccnc(N(C)C)n3)c12 | binding | 1 µM | 100
O=C(NCCCN1CCOCC1)c1ccc(Nc2nccc(-c3cc4ccccc4s3)n2)cc1 | binding, competition with immobilised ligand | 1 µM | 75
COc1ccc2c(c1)O[C@@H](c1ccc(OC)c(OC)c1)C[C@H]2NC(=O)C1(c2ccc3c(c2)OC(F)(F)O3)CC1 | cell-free assay, competition with immobilised ligand | 1 µM | 83
C[C@@H](c1ccc(-n2cnc3c(N)ncnc32)cc1)N1CCc2nn(C)c(Cc3ccccc3)c2C1=O | binding, competition with immobilised ligand | 0.1 µM | 78
CCN1CCN(Cc2ccc(C(=O)Nc3ccc(C)c(Oc4ccc5c(c4)CC(=O)N5)c3)cc2C(F)(F)F)CC1 | binding, competition with immobilised ligand | 1 µM | 100
O=C(NCCCN1CCOCC1)c1ccc(Nc2ncc(Cl)c(-c3ccc(Cl)s3)n2)cc1 | binding, competition with immobilised ligand | 1 µM | 88
COCCOc1nc(-c2ccc(Cl)nc2)nc2c1CN(C(=O)c1ncn3ccccc13)CC2 | cell-free assay, competition with immobilised ligand | 0.1 µM | 100
C=CC(=O)N1CCC(C(=O)NCC(=O)N2CCN(c3nc(-c4cnc(N)nc4C(F)F)nc(N4CCOCC4)n3)CC2)CC1 | binding, competition with immobilised ligand | 1 µM | 69
C[C@@H]1CCN(c2nccc(-c3cnn4ncccc34)n2)C1 | binding | 1 µM | 90
CNCc1ccccc1-c1csc([C@H](C)Nc2nc(C)nc3cc(OC)c(OC)cc23)c1 | cell-free assay, competition with immobilised ligand | 1 µM | 100
CN(C)c1nccc(-c2cnc3ncccn23)n1 | binding | 1 µM | 81
Cc1cc(C)c(-n2ccn3nc(-c4cccnc4)cc23)cc1NC(=O)c1cc(C#N)cc(S(F)(F)(F)(F)F)c1 | cell-free assay, competition with immobilised ligand | 0.1 µM | 86.1
CN(C)c1nccc(-c2cnn3ncccc23)n1 | binding | 1 µM | 100
O=C(c1ccc(Nc2ncc(Cl)c(-c3ccc(Cl)s3)n2)cc1)N1CCC(N2CCCC2)CC1 | binding, competition with immobilised ligand | 1 µM | 100
c1cnn2ncc(-c3ccnc(N4CCC45COC5)n3)c2c1 | binding | 1 µM | 89
O=C(N[C@H]1CCCCC/C=C\C2C[C@@]2(C(=O)O)NC(=O)[C@@H]2C[C@@H](Oc3ccncc3)CN2C1=O)OC1CCCC1 (stereo partly drawn) | binding, competition with immobilised ligand | 1 µM | 100
